Columns and labels:
Canis familiaris [1] = assay: Mean arterial pressure by the compound in open chest anesthetized dog, after iv administration at a dose of 5.0 mg/kg.; assay type: functional, Canis lupus familiaris, Artery; design: unit not given here
Summary of the method: (§1)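 Hemodynamics (heart rate, mean arterial pressure) recorded in pentobarbital-anesthetized (30 mg/kg iv, 5 mg/kg per h maintenance) open-chest mongrel dogs during the refractoriness study at BCL 300 ms. Readings were taken before and after iv or intraduodenal compound and expressed as change from control.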

Canis familiaris [2] = organism: Canis familiaris; assay: Repolarization to reach -60mV, in canine Purkinje Fibers at a concentration of 30 uM at 300 ms (simulating tachycardia); assay type: functional, Canis lupus familiaris, Purkinje fiber
Summary of the method: (§2)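 Purkinje fiber bundles were stimulated with square-wave current pulses of 2.0 ms at twice threshold and equilibrated for at least 1 h, or until action potential parameters were steady. Each concentration was superfused for 45-60 min to reach steady state. Action potentials were recorded at four to six sites per fiber, under control and after drug.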

Canis familiaris [3] = assay: Ventricular conduction time by the compound in open chest anesthetized dog, after iv administration at a dose of 2.5 mg/kg.; assay type: functional, Canis lupus familiaris, Heart
Summary of the method: (§3)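 Mongrel dogs were anesthetized with sodium pentobarbital (30 mg/kg iv, then 5 mg/kg per h), the chest opened, and the heart paced at BCL 300 ms. Compound was given iv or intraduodenally. Ventricular conduction time was taken as the interval between electrograms at the proximal and distal sites of the recording electrode array. 2-5 dogs per dose.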

Canis familiaris [4] = organism: Canis familiaris; assay: Maximum rate of rise of the upstroke of transmembrane potential, in canine Purkinje Fibers at a concentration of 30 uM at 1000 ms (simulating normal heart rate); assay type: functional; conditions: Canis lupus familiaris, Purkinje fiber
Summary of the method: (§4)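 Isolated canine Purkinje fiber bundles were driven by square-wave pulses 2.0 ms long at 2× threshold and equilibrated ≥1 h to steady state. Each concentration was superfused 45–60 min before recording, and action potentials were sampled at 4–6 sites per fiber in control and after drug, giving Vmax and APD to −60 mV.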

Canis familiaris [5] = assay: Atrial conduction time by the compound in open chest anesthetized dog, after iv administration at a dose of 2.5 mg/kg.; assay type: functional, Canis lupus familiaris, Cardiac atrium
Summary of the method: (§5)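 Mongrel dogs anesthetized with sodium pentobarbital (30 mg/kg iv, then 5 mg/kg per h), chest opened, paced at BCL 300 ms. Atrial conduction time was taken as the interval between electrograms recorded at the proximal and distal sites of the atrial recording electrode array, before and after iv or intraduodenal dosing. Values are changes from control.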

Canis familiaris [6] = assay: Atrial effective refractory period by the compound in open chest anesthetized dog, after iv administration at a dose of 5.0 mg/kg.; assay type: functional, Canis lupus familiaris, Cardiac atrium; design: unit not given here
Summary of the method: (§6)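 Open-chest mongrel dogs under sodium pentobarbital anesthesia (30 mg/kg iv plus 5 mg/kg per h), paced at basic cycle length 300 ms. Atrial effective refractory period was determined by electrical stimulation before and after iv or intraduodenal compound and reported as change from control.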

Canis familiaris [7] = assay: Atrial conduction time by the compound in open chest anesthetized dog, after iv administration at a dose of 10.0 mg/kg.; assay type: functional, Canis lupus familiaris, Cardiac atrium; summary of the method: as §5
Canis familiaris [8] = assay: Heart beat by the compound in open chest anesthetized dog, after iv administration at a dose of 10.0 mg/kg.; assay type: functional, Canis lupus familiaris; summary of the method: as §1
Canis familiaris [9] = assay: Ventricular effective refractory period by the compound in open chest anesthetized dog, after iv administration at a dose of 10.0 mg/kg.; assay type: functional, Canis lupus familiaris, Heart
Canis familiaris [10] = assay: Mean arterial pressure by the compound in open chest anesthetized dog, after iv administration at a dose of 10.0 mg/kg.; assay type: functional, Canis lupus familiaris, Artery; summary of the method: as §1
Canis familiaris [11] = assay: Atrial effective refractory period by the compound in open chest anesthetized dog, after iv administration at a dose of 10.0 mg/kg.; assay type: functional, Canis lupus familiaris, Cardiac atrium; summary of the method: as §6
Canis familiaris [12] = assay: Heart beat by the compound in open chest anesthetized dog, after iv administration at a dose of 2.5 mg/kg.; assay type: functional, Canis lupus familiaris; summary of the method: as §1
Canis familiaris [13] = assay: Heart beat by the compound in open chest anesthetized dog, after iv administration at a dose of 5.0 mg/kg.; assay type: functional, Canis lupus familiaris; design: unit not given here; summary of the method: as §1
Canis familiaris [14] = assay: Ventricular conduction time by the compound in open chest anesthetized dog, after iv administration at a dose of 10.0 mg/kg.; assay type: functional, Canis lupus familiaris, Heart; summary of the method: as §3
Canis familiaris [15] = organism: Canis familiaris; assay: Maximum rate of rise of the upstroke of transmembrane potential, in canine Purkinje Fibers at a concentration of 300 uM at 1000 ms (simulating normal heart rate); assay type: functional; conditions: Canis lupus familiaris, Purkinje fiber; summary of the method: as §4
Canis familiaris [16] = organism: Canis familiaris; assay: Maximum rate of rise of the upstroke of transmembrane potential, in canine Purkinje Fibers at a concentration of 300 uM at 300 ms (simulating tachycardia); assay type: functional; conditions: Canis lupus familiaris, Purkinje fiber; summary of the method: as §4
Canis familiaris [17] = assay: Ventricular effective refractory period by the compound in open chest anesthetized dog, after iv administration at a dose of 5.0 mg/kg.; assay type: functional, Canis lupus familiaris, Heart; design: unit not given here
Canis familiaris [18] = organism: Canis familiaris; assay: Maximum rate of rise of the upstroke of transmembrane potential, in canine Purkinje Fibers at a concentration of 30 uM at 300 ms (simulating tachycardia); assay type: functional; conditions: Canis lupus familiaris, Purkinje fiber; summary of the method: as §4
Canis familiaris [19] = organism: Canis familiaris; assay: repolarization to reach -60mV, in canine Purkinje Fibers at a concentration of 300 uM at 1000 ms (simulating normal heart rate); assay type: functional, Canis lupus familiaris, Purkinje fiber; summary of the method: as §2
Canis familiaris [20] = assay: Atrial effective refractory period by the compound in open chest anesthetized dog, after iv administration at a dose of 2.5 mg/kg.; assay type: functional, Canis lupus familiaris, Cardiac atrium; summary of the method: as §6
Canis familiaris [21] = organism: Canis familiaris; assay: repolarization to reach -60mV, in canine Purkinje Fibers at a concentration of 30 uM at 1000 ms (simulating normal heart rate); assay type: functional, Canis lupus familiaris, Purkinje fiber; summary of the method: as §2
Canis familiaris [22] = assay: Atrial conduction time by the compound in open chest anesthetized dog, after iv administration at a dose of 5.0 mg/kg.; assay type: functional, Canis lupus familiaris, Cardiac atrium; design: unit not given here; summary of the method: as §5
Canis familiaris [23] = assay: Ventricular effective refractory period by the compound in open chest anesthetized dog, after iv administration at a dose of 2.5 mg/kg.; assay type: functional, Canis lupus familiaris, Heart
Canis familiaris [24] = organism: Canis familiaris; assay: Repolarization to reach -60mV, in canine Purkinje Fibers at a concentration of 300 uM at 300 ms (simulating tachycardia); assay type: functional, Canis lupus familiaris, Purkinje fiber; summary of the method: as §2
Canis familiaris [25] = assay: Mean arterial pressure by the compound in open chest anesthetized dog, after iv administration at a dose of 2.5 mg/kg.; assay type: functional, Canis lupus familiaris, Artery; summary of the method: as §1
Canis familiaris [26] = assay: Ventricular conduction time by the compound in open chest anesthetized dog, after iv administration at a dose of 5.0 mg/kg.; assay type: functional, Canis lupus familiaris, Heart; design: unit not given here; summary of the method: as §3

CC(C)NCC(O)c1ccc(NS(C)(=O)=O)cc1 (racemic) [SOTALOL]
MBP (Canis familiaris [1]): -17
APD (Canis familiaris [2]): 18%
VCT (Canis familiaris [3]): -1
Vmax (Canis familiaris [4]): 2
ACT (Canis familiaris [5]): -5
AERP (Canis familiaris [6]): 57
ACT (Canis familiaris [7]): -4
HR (Canis familiaris [8]): -39
VERP (Canis familiaris [9]): 30
MBP (Canis familiaris [10]): -29
AERP (Canis familiaris [11]): 68
HR (Canis familiaris [12]): -27
HR (Canis familiaris [13]): -28
VCT (Canis familiaris [14]): -4
Vmax (Canis familiaris [15]): -10
Vmax (Canis familiaris [16]): -20
VERP (Canis familiaris [17]): 25
Vmax (Canis familiaris [18]): -12
APD (Canis familiaris [19]): 86%
AERP (Canis familiaris [20]): 42
APD (Canis familiaris [21]): 56%
ACT (Canis familiaris [22]): -7
VERP (Canis familiaris [23]): 19
APD (Canis familiaris [24]): 36%
MBP (Canis familiaris [25]): -16
VCT (Canis familiaris [26]): -1

Reference: ChEMBL document CHEMBL1125789, “Synthesis and selective class III antiarrhythmic activity of novel N-heteroaralkyl-substituted 1-(aryloxy)-2-propanolamine and related propylamine derivatives” (J Med Chem, 1991)
